Experimental data collected from several papers.
Each line is one published result; the experiments were not run side by side.
Target: Ribosomal protein S6 kinase beta-1 (RPS6KB1, Homo sapiens, UniProt P23443)
Observed: enzyme activity
Mode: inhibitor

The remaining activity of `O=C(Nc1cnn(-c2csc(C(=O)NC3COC3)c2)c1)Nc1c(F)cccc1Cl` is reported as 97.7% (5 µM).
With `CCCOc1ccc(OC)c(F)c1C(=O)c1ccc(C(=O)N[C@@H]2CNC[C@H]2NC(=O)c2ccc3[nH]ncc3c2)cc1` the remaining activity was 2% (10 µM).
For `Cn1c(=O)n(-c2ccc(C(C)(C)C#N)cc2)c2c3cc(-c4cnc5ccccc5c4)ccc3ncc21`, the remaining activity was 109% (10 µM).
For `Cc1[nH]c(/C=C2\C(=O)Nc3ccc(F)cc32)c(C)c1C(=O)N[C@H]1CCN(C(=O)N(C)C)C1`, the remaining activity was 84% (0.1 µM).
For `Nc1nc(Nc2ccccc2)sc1C(=O)c1c(F)cccc1F`, the remaining activity was 57% (10 µM).
`CCN(CC)CCNC(=O)c1c(C)[nH]c(/C=C2\C(=O)Nc3ccc(F)cc32)c1C` has a remaining activity of 79% (0.1 µM).
For `O=S(=O)(Nc1cc(Sc2ncn[nH]2)c(O)c2ccccc12)c1ccc(-c2ccccc2)cc1`, the remaining activity was ≥ 75% (1 µM).
The remaining activity of `Oc1cccc(-c2nc(N3CCOCC3)c3oc4ncccc4c3n2)c1` is reported as 90% (10 µM).
For `COc1cc(Nc2cnc(C#N)c(O[C@H](C)CN(C)C)n2)ncc1-c1cnn(C)c1`, the remaining activity was 55% (radiometric; 1 µM).
With `Nc1nc(NC2CCCCC2)sc1C(=O)c1ccccc1` the remaining activity was 78% (10 µM).
For `CC(C)(C)c1nc2c(s1)c1nc(N)ncc1c1ccc(NS(=O)(=O)c3c(F)cccc3F)c(F)c12`, the remaining activity was 87% (radiometric; 1 µM).
With `Cc1ccc(C(=O)Nc2ccc(CN3CCN(C)CC3)c(C(F)(F)F)c2)cc1C#Cc1cnc2cccnn12` the remaining activity was 68% (23.5 nM).
